Data published in ChEMBL document CHEMBL1671680, “Pradimicin S, a highly soluble nonpeptidic small-size carbohydrate-binding antibiotic, is an anti-HIV drug lead for both microbicidal and systemic use” (Antimicrob Agents Chemother, 2010).

Columns and labels:
[1] = test system: Human immunodeficiency virus 1; assay: Ratio of KD for HIV-1 HXB2 gp41 to KD for HIV-1 3B gp120
Outline: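 SPR was run at 25°C. HIV-1 IIIB gp120 (CHO-derived, 122 RU) and HXB2 gp41 (Pichia-derived, 58 RU) were amine-coupled to a CM5 chip. Compound (2.5–40 μM, 2-fold steps) in HBS-P pH 7.4 with 10 mM CaCl2 was injected for 2 min at 45 μl/min, and dissociation was followed for 6 min. Apparent ka, kd and KD came from a 1:1 model fit of the three lowest concentrations.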

[2] = test system: PBMC; assay: Cytotoxicity against human PBMC cells at 50 uM after 7 days; type: cell-based; settings: 168 h
[3] = Aqueous solubility of the compound at physiological pH; type: physicochemical; settings: aqueous medium
[4] = Cytotoxicity against human PBMC after 7 days by trypan blue staining; type: cell-based
[5] = Cytotoxicity against human MT4 cells after 7 days by trypan blue staining; type: cell-based

Compound | Ratio [1] | Activity [2] [%] | solubility [3] [µM] | CC50 at 168 h [4] [µM] | CC50 at 168 h [5] [µM]
CN[C@@H]1[C@H](O[C@@H]2O[C@H](CO)[C@@H](O)[C@H](OS(=O)(=O)O)[C@H]2O)[C@@H](O)[C@H](O[C@H]2c3cc(C)c(C(=O)N[C@H](C)C(=O)O)c(O)c3-c3c(cc4c(c3O)C(=O)c3cc(OC)cc(O)c3C4=O)[C@@H]2O)O[C@@H]1C [PRADIMICIN S] | 30 |  |  |  | 
CN[C@@H]1[C@H](O[C@@H]2OC[C@@H](O)[C@H](O)[C@H]2O)[C@@H](O)[C@H](O[C@H]2c3cc(C)c(C(=O)N[C@H](C)C(=O)O)c(O)c3-c3c(cc4c(c3O)C(=O)c3cc(OC)cc(O)c3C4=O)[C@@H]2O)O[C@@H]1C [PRADIMICIN A] |  | > 95 | > 20 | > 50 | > 50
